Screens from PubChem.
UCH37 DUB inh: blocks the human deubiquitinase UCH37. inhibition, % (no concentration beside the values). 0.33% of 330,000 active. purified proteasome/UCH37, Ub-AMC cleavage fluorescence;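 active = mean inhibition over replicate wells above about 20%, limit read from the data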;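 also: 0% = compound-free wells with enzyme and 100% = wells lacking proteasome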
Target sequence (Q9Y5K5 whole entry, looked up): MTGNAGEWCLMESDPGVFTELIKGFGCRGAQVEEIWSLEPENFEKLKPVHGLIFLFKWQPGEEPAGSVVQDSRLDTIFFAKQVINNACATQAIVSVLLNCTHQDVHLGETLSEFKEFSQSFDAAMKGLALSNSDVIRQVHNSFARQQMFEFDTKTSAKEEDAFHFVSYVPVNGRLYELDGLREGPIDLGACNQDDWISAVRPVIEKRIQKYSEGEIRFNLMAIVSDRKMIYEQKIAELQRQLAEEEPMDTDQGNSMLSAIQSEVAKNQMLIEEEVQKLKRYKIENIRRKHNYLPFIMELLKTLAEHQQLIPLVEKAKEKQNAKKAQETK
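Material: Human UCH37 enzyme supplied as purified proteasome complex | Schedule: 30 min compound-proteasome preincubation then 25 min substrate reaction, room temperature | Detection: AMC fluorescence from Ub-AMC cleavage, excitation 355 nm, emission 460 nm | Benchmarks: Wells without proteasome as full block, compound-free enzyme plus substrate as uninhibited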
NR3A LBD binder: modulates the human NR3A ligand-binding domain; 2.5% of 340,000 active; Tm shift relative to glycine control, % at 25 µM; NR3A LBD differential scanning fluorimetry, Tm shift; 0% = protein alone, 100% = glycine-bound protein;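 active = melting temperature shift of at least 10% of the positive control shift, at one fixed dose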
NadD inh: inhibitors of Staphylococcus aureus NadD. 0.78% of 360,000 active. inhibition, % at 20 µM. purified NadD enzyme, colorimetric absorbance read-out; in the data active = inhibition above about 26%
SENP1 FRET inh: blocks the human SENP1 SUMO protease catalytic domain. 0.21% of 360,000 active. inhibition, % at 10 µM. recombinant SENP1 catalytic domain, CyPet-SUMO1-YPet FRET cleavage. AID 624204;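 active = inhibition at least 30% at 10 µM, raw YFP signal under a set limit, fluorescence ratio 0.5 to 1.5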;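 also: 0% = enzyme with DMSO and 100% = no enzyme wells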
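Test system: recombinant human SENP1 catalytic domain, His6-tagged / Medium: pH 8 Tris buffer with EDTA, NaCl, BME, BSA, NP40, catalase / Also added: SUMO1 FRET substrate flanked by Cypet and Ypet, 25 nM / Times: 50 min reaction at room temperature / Signal: FRET, CFP and YFP emission / Control set: no-enzyme low control and enzyme-plus-DMSO high control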
ATG4B inhibitor: inhibitors of human ATG4B cysteine protease; 0.51% of 340,000 active; inhibition, % at 8.33 µM; ATG4B cleavage of LC3-PLA2, NBD-HPC fluorescence, 1 h; Q9Y4P1; AID 504462; in the data active = inhibition above about 40%
Active calls of the source: *; . = not tested or not shown. In the library only some 3.6% were active in any assay of this set; here they are far more common.

SMILES	UCH37 DUB inh	NR3A LBD binder	NadD inh	SENP1 FRET inh	ATG4B inhibitor
COc1cc2cc3c(N)c(C(=O)Nc4sc(C)c(C)c4C#N)sc3nc2cc1OC	4	19*	8	-23	-1
O=c1[nH]c(C2CCCN(S(=O)(=O)c3ccccc3)C2)nc2c1nnn2Cc1ccccc1 (stereo not drawn)	7	-1	7	0	-9
O=C(NN=Cc1ccccc1C(=O)O)c1cccc(S(=O)(=O)N2CCOCC2)c1	2	.	.	.	.
O=C(O)c1ccc(COc2ccccc2C=C2C(=O)c3ccccc3C2=O)cc1	0	29*	16	-1	-6
COc1ccc(-c2nc(/C=C3\C(C)=Nc4ccccc43)c(O)o2)cc1	5	-4	17	-35	-9
CCc1cc(C(=O)N=Nc2c(O)[nH]c3ccc([N+](=O)[O-])cc23)c2ccccc2n1	11	6	27	5	-9
CCOC(=O)Cc1csc(NC(=O)Nc2ccc(C)cc2)n1	-1	14*	-2	2	-13
Oc1cccc(/C=N/N(Cc2ccccc2)c2ccccc2)c1	.	16*	-7	-1	27
O=C(CN1CCN(S(=O)(=O)c2ccc(Br)cc2)CC1)NN=Cc1cc([N+](=O)[O-])ccc1Cl	4	.	.	.	.
O=C(Cn1c(=O)c2cccn2c2ccc(F)cc21)NCCCN1CCN(c2ccccc2F)CC1	5	13*	-8	1	-2
CN(C)CCC=C1c2ccccc2CCc2ccccc21	22*	1	-3	0	-7
CCOc1ccc(C(=O)Nc2ccc(NC(=O)c3ccccc3)cc2)cc1Br	-10	29*	6	0	-1
CCOC(=O)c1ccc2nc(NC(=O)c3cccs3)sc2c1	0	42*	-5	0	3
N#CC(C#N)=C(Nc1ccc(F)cc1)SCc1cccc(Br)c1	2	25*	-6	1	24
Cc1ccc(Oc2nc(-c3ccccc3)ncc2S(=O)(=O)c2ccc(C)cc2)cc1	2	11*	-3	3	-1
CC(=O)Nc1ccccc1N(CC(O)Cn1c2ccccc2c2ccccc21)S(=O)(=O)c1ccc(C)cc1 (stereo not drawn)	-1	13*	8	0	-27
CCC1=NN2C(=N)/C(=C\c3ccc(OCCOc4ccccc4OC)cc3)C(=O)N=C2S1	2	-9	25*	-9	3
O=C(CNC(=O)c1ccco1)NN=Cc1ccccc1[N+](=O)[O-]	5	.	.	.	.
O=C(CSc1nc2nn(-c3ccccc3)c(=O)c-2c2n1CCCCC2)Nc1ccc(F)c(F)c1	7	1	39*	0	-3
CC(/C=C1\SC(=S)N(NC(=O)c2ccncc2)C1=O)=C\c1ccccc1	10	20*	20	0	8
O=C1OCCC1Sc1nc2ccccc2c(=O)n1Cc1ccccc1 (stereo not drawn)	5	0	-2	2	-4
Cc1ccccc1C=NNc1ccc(Cl)nn1	-6	.	.	.	.
Cc1cccc(C(=O)Oc2ccccc2C=NNC(=O)c2ccc(NC(=O)C(C)(C)C)cc2)c1	4	.	.	.	.
O=C1C(F)=CC(COC(c2ccccc2)(c2ccccc2)c2ccccc2)OC1n1cc(F)c(=O)[nH]c1=O (stereo not drawn)	.	-2	51*	-2	-4
O=C(NCCO)Nc1ccc2nsnc2c1	-285	1	-6	-18	7
SMILES	UCH37 DUB inh	NR3A LBD binder	NadD inh	SENP1 FRET inh	ATG4B inhibitor
CN(C)c1ccc(-c2nc3ccccn3c2/N=C/c2ccc(Br)cc2)cc1	.	24*	2	-48	-7
O=C(O)c1cc(-c2cccc([N+](=O)[O-])c2)nc2ccccc12	7	0	-6	2	0
Cc1ccsc1C=NNC(=O)c1c[nH]c2ccccc12	8	.	.	.	.
O=C(/C=C/c1ccc(Cl)cc1)NC(=S)Nc1ccc(NC(=O)c2ccco2)cc1	2	34*	23	2	13
COc1ccc(C(C)=NN2C(=O)c3ccccc3NC2c2ccc(O)c(OC)c2)cc1 (stereo not drawn)	-4	.	.	.	.
O=C(COc1ccc(Cl)cc1Cl)NN1C(=O)/C(=C\c2ccc(Cl)cc2)SC1=S	10	2	33*	5	8
CN(C)CCC=C1c2ccccc2C=Cc2ccccc21	-4	-1	7	0	4
C/C(=N\NC(=O)c1ccccc1O)c1ccc(NC(=O)c2ccccc2)cc1	.	11*	3	1	-3
COc1cc(Br)c(/C=C/c2ccc3cccc(O)c3n2)cc1OC	3	3	26	0	-6
O=C(COC(=O)c1ccco1)c1ccc2ccccc2c1	-10	10*	-6	0	9
O=C(ON=C1CCSc2ccccc21)c1ccccc1	-3	.	.	.	.
